Data from ChEMBL document CHEMBL1135421, “2-(Anilinomethyl)imidazolines as alpha1 adrenergic receptor agonists: the discovery of alpha1a subtype selective 2'-alkylsulfonyl-substituted analogues” (J Med Chem, 2002).

Experiments:
[1] = molecular target: T1, Alpha-1D adrenergic receptor (Homo sapiens) (UniProt P25100); assay: Efficacy as percent maximal effect observed for nonselective agonist phenylephrine in rat-1 fibroblasts expressing human Alpha-1D adrenergic receptor; type: functional
T1 sequence (whole entry): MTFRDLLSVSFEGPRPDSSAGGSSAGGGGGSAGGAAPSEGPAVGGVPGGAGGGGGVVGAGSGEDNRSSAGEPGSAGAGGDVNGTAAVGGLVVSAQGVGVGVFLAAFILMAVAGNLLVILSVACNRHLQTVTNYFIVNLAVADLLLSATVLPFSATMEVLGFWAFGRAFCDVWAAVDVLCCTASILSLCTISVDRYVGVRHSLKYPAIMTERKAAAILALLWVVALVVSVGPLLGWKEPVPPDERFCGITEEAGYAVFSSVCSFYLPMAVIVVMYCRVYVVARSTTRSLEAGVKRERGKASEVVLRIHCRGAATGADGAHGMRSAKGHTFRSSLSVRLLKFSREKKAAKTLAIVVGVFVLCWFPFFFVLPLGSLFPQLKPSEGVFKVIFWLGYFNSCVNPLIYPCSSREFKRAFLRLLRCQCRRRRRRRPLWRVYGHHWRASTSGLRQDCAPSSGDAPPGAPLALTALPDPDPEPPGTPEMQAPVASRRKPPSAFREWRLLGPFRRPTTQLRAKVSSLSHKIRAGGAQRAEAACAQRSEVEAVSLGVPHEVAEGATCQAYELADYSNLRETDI
Method in brief: (§1)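 Rat-1 fibroblasts expressing human α1a/α1b/α1d, grown in DMEM with 10% heat-inactivated FBS and 0.6 mg/mL G418, plated 6000 cells/well and cultured 48 h at 37 °C. Loaded 2 h at 37 °C with Calcium Green (4 μM), 0.2% pluronic acid and 2.5 mM probenecid in HEPES buffer pH 7.4. FLIPR read at room temperature: 10 s baseline, then 50 s after compound. 11-point curves as % of 40 μM phenylephrine response, top concentration typically 5 μM.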

[2] = molecular target: T2, Alpha-1D adrenergic receptor (Homo sapiens, UniProt P25100); assay: Agonist potency at Alpha-1D adrenergic receptor assayed in rat-1 fibroblasts expressing human alpha1d; type: functional
T2 sequence (P25100 whole entry): T1 sequence (whole entry)
Method in brief: (§2)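 Human α1a, α1b or α1d receptors expressed in Rat-1 fibroblasts (DMEM, 10% heat-inactivated FBS, 0.6 mg/mL G418). Cells were plated at 6000/well and grown 48 h at 37 °C. They were loaded 2 h at 37 °C with Calcium Green (4 μM), pluronic acid 0.2% and probenecid 2.5 mM in HEPES buffer pH 7.4, then read by FLIPR at room temperature: 10 s baseline, 50 s after compound. 11-point curves were expressed as % of the 40 μM phenylephrine response; top concentration typically 5 μM.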

[3] = molecular target: T3, Alpha-1A adrenergic receptor (Homo sapiens, UniProt P35348); assay: Agonist potency at Alpha-1 adrenergic receptor assayed in rat-1 fibroblasts expressing human Alpha-1A; type: functional; method in brief: as §2
T3 sequence (P35348 whole entry): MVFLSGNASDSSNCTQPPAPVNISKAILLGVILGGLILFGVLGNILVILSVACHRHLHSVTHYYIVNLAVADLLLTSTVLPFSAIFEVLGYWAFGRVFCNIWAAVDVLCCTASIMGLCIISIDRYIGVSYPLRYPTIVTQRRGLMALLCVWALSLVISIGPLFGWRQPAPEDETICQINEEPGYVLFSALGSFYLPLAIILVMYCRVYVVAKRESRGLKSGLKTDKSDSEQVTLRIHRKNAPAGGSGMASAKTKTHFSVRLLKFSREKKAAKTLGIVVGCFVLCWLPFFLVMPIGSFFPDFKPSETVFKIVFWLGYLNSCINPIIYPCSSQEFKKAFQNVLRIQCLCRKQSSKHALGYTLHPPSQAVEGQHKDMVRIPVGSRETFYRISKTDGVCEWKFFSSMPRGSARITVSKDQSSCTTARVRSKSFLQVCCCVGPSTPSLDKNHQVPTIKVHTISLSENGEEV

[4] = molecular target: T4, Alpha-2A adrenergic receptor (Homo sapiens) (UniProt P08913); assay: Agonist potency at Alpha-2A adrenergic receptor assayed in CHO cells expressing human alpha-2a; type: functional, cell-based
T4 sequence (whole entry): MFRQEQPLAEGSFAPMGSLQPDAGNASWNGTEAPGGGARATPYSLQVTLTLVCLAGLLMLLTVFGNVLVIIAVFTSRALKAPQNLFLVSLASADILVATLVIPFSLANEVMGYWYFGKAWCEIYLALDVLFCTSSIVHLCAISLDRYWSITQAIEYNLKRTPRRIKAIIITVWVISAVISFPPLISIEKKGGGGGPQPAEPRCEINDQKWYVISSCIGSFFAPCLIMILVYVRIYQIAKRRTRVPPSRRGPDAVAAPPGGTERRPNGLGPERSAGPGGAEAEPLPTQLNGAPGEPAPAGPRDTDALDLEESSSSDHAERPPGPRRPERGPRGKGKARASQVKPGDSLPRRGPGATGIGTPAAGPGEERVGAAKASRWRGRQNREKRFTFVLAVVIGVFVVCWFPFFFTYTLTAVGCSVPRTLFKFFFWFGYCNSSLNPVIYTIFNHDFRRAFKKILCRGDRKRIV

[5] = molecular target: T5, Alpha-2C adrenergic receptor (Homo sapiens) (UniProt P18825); assay: Agonist potency at Alpha-2C adrenergic receptor assayed in CHO cells expressing human Alpha-2C adrenergic receptor; type: functional, cell-based
T5 sequence (whole entry): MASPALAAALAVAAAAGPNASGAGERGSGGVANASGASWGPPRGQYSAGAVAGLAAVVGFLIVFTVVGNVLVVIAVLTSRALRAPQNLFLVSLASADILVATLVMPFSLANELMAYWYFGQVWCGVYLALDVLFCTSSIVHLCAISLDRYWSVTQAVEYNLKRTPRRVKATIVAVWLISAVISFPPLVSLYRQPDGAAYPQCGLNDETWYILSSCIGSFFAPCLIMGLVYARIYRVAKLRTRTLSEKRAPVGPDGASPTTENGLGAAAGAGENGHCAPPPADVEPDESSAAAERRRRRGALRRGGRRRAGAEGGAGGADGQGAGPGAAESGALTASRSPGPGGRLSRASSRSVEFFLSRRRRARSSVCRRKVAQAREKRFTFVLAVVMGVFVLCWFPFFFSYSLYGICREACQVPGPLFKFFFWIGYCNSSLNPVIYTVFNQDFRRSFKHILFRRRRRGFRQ

[6] = molecular target: T6, Alpha-2A adrenergic receptor (Homo sapiens, UniProt P08913); assay: Affinity to human aAlpha-2A adrenergic receptor determined by radioligand binding techniques from chinese hamster ovary (CHO) cells; type: cell-based
T6 sequence (P08913 whole entry): T4 sequence (whole entry)

[7] = molecular target: T6, Alpha-2A adrenergic receptor; assay: Agonist potency at Alpha-2A adrenergic receptor assayed in CHO cells expressing human alpha 2a; type: functional, cell-based
[8] = molecular target: T3, Alpha-1A adrenergic receptor; assay: Agonist potency at Alpha-1A adrenoceptors assayed in rat-1 fibroblasts expressing human Alpha-1A; type: functional; method in brief: as §1

| SMILES | Max [1] [%] | further results |
| --- | --- | --- |
| CSc1ccc(Cl)cc1NCC1=NCCN1 | 106 | – |
| C[S+]([O-])c1ccccc1NCC1=NCCN1 (stereo not drawn) | – | EC50 [2]: > 100000 nM; EC50 [3]: 490 nM |
| CCCS(=O)(=O)c1ccccc1NCC1=NCCN1 | – | pEC5 [4]: < 5; pEC5 [5]: 5.5; Ki [6]: > 7940 nM |
| CS(=O)(=O)c1ccccc1NCC1=NCCN1 | – | EC50 [2]: > 100000 nM; EC50 [3]: 56.2 nM |
| CSc1ccccc1NCC1=NCCN1 | 55 | EC50 [7]: 39.8 nM; EC50 [8]: 4.57 nM |
| CSc1ccc(C(F)(F)F)cc1NCC1=NCCN1 | 58 | – |
| CSc1cc(F)ccc1NCC1=NCCN1 | 75 | – |
| CSc1ccc(C)cc1NCC1=NCCN1 | 107 | – |
| CCSc1ccccc1NCC1=NCCN1 | 34 | – |
| CSc1ccc(F)cc1NCC1=NCCN1 | 107 | – |
| COc1ccc(SC)c(NCC2=NCCN2)c1 | 91 | – |
| CSc1c(F)cccc1NCC1=NCCN1 | 59 | – |
